Source: ChEMBL document CHEMBL1649392, “Synthesis of substituted 3-amino-N-phenyl-1H-indazole-1-carboxamides endowed with antiproliferative activity” (Eur J Med Chem, 2011)
Calls of active or inactive are those of the source. The rule behind the calls is not given here.

Key:
[1] = Cytotoxicity in HFF cells after 72 hrs by trypan blue exclusion assay; assay type: cell-based; details: human
Method in brief: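 Human normal fibroblasts, 2 × 10⁵ per well, seeded in RPMI 1640 with 10% fetal calf serum plus penicillin and streptomycin at 37 °C under CO₂. Compound added after 24 h. Living cells counted at 72 h by trypan blue exclusion, expressed as percent of control proliferation; GI50 derived.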

K562 [2] = experiment: Induction of apoptosis in human K562 cells assessed as increase in hypophosphorylated Rb level at 60 uM after 1.5 hrs by flow cytometric assay; assay type: functional, cell-based
Method in brief: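 K562 cells treated with or without 60 µM compound. 1.5 × 10⁶ cells washed in PBS, fixed and permeabilized 20 min in Cytofix/Cytoperm, then washed in Perm/Wash buffer. Stained 30 min at 4 °C with FITC anti-total pRb or PE anti-hypophosphorylated pRb mAbs, washed, and analysed by flow cytometry.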

K562 [3] = experiment: Induction of cell cycle arrest in human K562 cells assessed as increase in accumulation at G0/G1 phase at 60 uM after 24 hrs by flow cytometric analysis; assay type: functional, cell-based
Method in brief: (§1)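 K562 myeloblastic leukemia cells cultured 24 h with compound at 20, 40 or 60 µM, or untreated. Cells washed in ice-cold PBS and resuspended at 10⁶/mL in hypotonic propidium iodide (50 µg/mL) with 0.03% Nonidet P-40 in 0.1% sodium citrate. After 30 min, DNA content read by flow cytometry; sub-G0/G1, G0/G1, S and G2/M fractions scored.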

K562 [4] = experiment: Induction of cell cycle arrest in human K562 cells assessed as decrease in accumulation at S phase at 40 uM after 24 hrs by flow cytometric analysis; assay type: functional, cell-based; method in brief: as §1

## Nc1nn(C(=O)Nc2ccc(Cc3ccccc3)cc2)c2ccc(Cl)cc12
[1]
  GI50 at 72 h: 36 µM
K562 [2]
  Activity: Active
K562 [3]
  Activity: Active
K562 [4]
  Activity: Active
